Screens: PubChem BioAssay, The Scripps Research Institute Molecular Screening Center
proCasp7 act – procaspase-7 activators, primary screen, counter-screen for procaspase-3 activator project, biochemical, absorbance, HTS, human. Caspase-7 (Homo sapiens), P55210. recombinant procaspase-7, Ac-DEVD-pNA absorbance 405 nm; D23A/D198A/D206A triple mutant, cannot self-cleave; scale: DMSO 0, 5 µM enzyme 100. activation, % at 8.5 µM. actives 0.093% (n = 330,000);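 active = percent activation above the screen-wide mean plus 3 SD, cut at about 25% in these data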
Target sequence (P55210 whole entry D23A/D198A/D206A): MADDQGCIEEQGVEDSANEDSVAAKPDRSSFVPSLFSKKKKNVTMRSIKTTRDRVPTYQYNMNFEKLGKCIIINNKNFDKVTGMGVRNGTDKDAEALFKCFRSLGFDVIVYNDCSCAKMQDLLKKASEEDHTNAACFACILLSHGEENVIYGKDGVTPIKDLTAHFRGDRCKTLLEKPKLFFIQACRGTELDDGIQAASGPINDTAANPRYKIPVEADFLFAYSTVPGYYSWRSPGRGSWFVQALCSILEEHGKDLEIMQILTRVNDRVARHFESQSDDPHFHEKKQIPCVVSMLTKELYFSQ
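Detection: p-Nitroaniline absorbance at 405 nm, read at 0 and 120 min; system: Uncleavable procaspase-7 mutant enzyme; evaluation: % activation from two-timepoint absorbance difference, scaled to controls; times: 1 h enzyme–compound preincubation and 2 h substrate reaction, both 25 °C; buffer or medium: Zinc-free HEPES pH 7.4 with 300 mM NaCl, 0.01% Triton X-100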
proCasp3 act – activators of human procaspase-3 D3A mutant, primary screen, biochemical, absorbance, PC-3 D3A mutant, single concentration. recombinant procaspase-3 D3A, Ac-DEVD-pNA absorbance 405 nm. activation, % at 8.5 µM. actives 0.11% (n = 330,000);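 active = activation above the mean of all tested compounds plus 3 SD, cut at about 21% in these data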;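 also: 0% = DMSO alone and 100% = DMSO wells spiked with extra 5 µM PC-3 D3A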
Target sequence (P42574 whole entry D9A/D28A/D175A): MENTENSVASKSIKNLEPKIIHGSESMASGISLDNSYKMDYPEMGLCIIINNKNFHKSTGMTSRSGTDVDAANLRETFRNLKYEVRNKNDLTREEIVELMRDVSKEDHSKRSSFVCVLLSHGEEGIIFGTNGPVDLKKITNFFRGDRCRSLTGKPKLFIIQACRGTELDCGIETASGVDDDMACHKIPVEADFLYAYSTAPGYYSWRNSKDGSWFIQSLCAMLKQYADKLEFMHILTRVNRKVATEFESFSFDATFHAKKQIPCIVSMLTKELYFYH
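Assay system – Procaspase-3 D3A mutant, all three cleavage aspartates alanine · Controls – DMSO-only low control, 5 µM PC-3 D3A high control · Schedule – 1 h compound preincubation, 2 h substrate hydrolysis at 25 °C · Signal – 405 nm absorbance of p-nitroaniline, reads at 0 and 120 min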
PP1 counter – PP1-alpha phosphatase inhibitors, primary screen, counter-screen for PP5 inhibitor project, biochemical, fluorescence, OMFP substrate, single point; purified PP1alpha; inhibition, % at 6.7 µM; actives 0.9% (n = 320,000); AID 2235, 2010;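 active = inhibition above the mean inhibition of all tested compounds plus 3 SD, computed separately for each screening campaign, cut at about 15% in these data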
PP5 primary – PP5 phosphatase inhibitors, primary screen, biochemical, fluorescence | inhibition, % at 6.7 µM | actives 0.18% (n = 320,000) | purified PP5c, OMFP substrate fluorescence;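 active = inhibition above the campaign's mean inhibition across all tested compounds plus 3 SD, cut at about 9.5% in these data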;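 also: 0% = DMSO only and 100% = 100 µM cantharidin control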
An asterisk follows results filed as active; x = not tested or not shown. Hits are enriched below; roughly 1.2% of the tested compounds scored in any of these assays.

SMILES | proCasp7 act | proCasp3 act | PP1 counter | PP5 primary
Cn1cccc1CC(=O)N/N=C\c1c2ccccc2cc2ccccc12 | -28 | -16 | 16* | 0
O=C(O)c1ccc2c(=O)n(Cc3ccccc3)c(SCc3ccc([N+](=O)[O-])cc3)nc2c1 | 7 | 3 | 18* | 3
O=C(Nc1cc(-c2ccccc2)[nH]n1)c1ccc(Cl)cc1 | -4 | -3 | 17* | 1
CCOC(=O)c1sc(NC(=O)CSc2n[nH]c(-c3ccncc3)n2)c(C#N)c1C | 13 | -12 | 3 | 2
O=C(CC1S/C(=N/N=C/c2cccs2)NC1=O)Nc1ccc(Cl)cc1 (stereo unspecified) | -1 | -4 | 17* | 1
Cc1ccsc1/C=C/C1=Cc2c(sc(NC(=O)CSc3n[nH]c(N)n3)c2C#N)C(C)(C)C1 | -14 | 6 | 17* | 3
COc1cc(/C=C/C(=O)OCC(=O)Nc2nnc(-c3ccccc3)o2)cc(OC)c1OC | -2 | -1 | 7 | 0
C#CCOCCOCCOCCNc1nc(N2CCN(C(=O)CCCCCCCCCCNC(=O)[C@H](CO)n3cc(CCCSC)nn3)CC2)nc(N2CCN(C(=O)CCCCCCCCCCNC(=O)[C@@H]([C@H](C)O)n3cc(C)nn3)CC2)n1 | -2 | 5 | 31* | 2
COc1ccc(OC)c(N2Cc3cc(C)c(C)cc3C2)c1 | -12 | -5 | 17* | 2
COc1ccc(Cl)cc1C(Nc1cccnc1)c1ccc2cccnc2c1O (stereo unspecified) | -9 | 2 | 17* | -1
O=C(Nc1cccc(S(=O)(=O)NC2=NCCCCC2)c1)c1cc(-c2ccco2)nc2ccccc12 | 3 | 0 | 17* | -1
Cc1cc(C(=O)Cn2nc(C(=O)O)c3ccccc3c2=O)c(C)n1-c1ccc(OC(F)F)cc1 | 5 | -2 | 16* | 0
CCOC(=O)C1CCN(c2cc(C)nc3cc(-c4cccc(F)c4)nn23)CC1 | 31* | 26* | 3 | 2
Cc1cc(-c2csc(N)n2)c(C)n1CCC(C)C | -10 | 0 | 16* | 4
Cc1ccc(-n2c(SCC(=O)Nc3ccc4c5c(cccc35)CC4)nc(O)cc2=O)cc1 | -9 | 0 | 16* | 2
Cc1ccc(C(=O)N/C(=C\c2ccccc2)C(=O)NCc2cccnc2)cc1 | 3 | 5 | -8 | 0
O=c1c2ccccc2ncn1Cc1cccc2ccccc12 | 2 | 7 | 0 | 1
CCOC(=O)c1c(-n2cnnn2)sc2c1CCCC2 | 2 | -17 | -4 | 2
O=C(CSc1ccc2nnc(-c3ccc(F)cc3)n2n1)N1CCCc2ccccc21 | -5 | 1 | 4 | 2
Oc1ccc(N=Nc2ccc3c(c2)OCCO3)c2ncccc12 | 15 | 11 | 16* | 3
CCOC(=O)C1Nc2ccc(C(=O)O)cc2C2C=CCC12 (stereo unspecified) | 6 | 1 | 34* | -1
O=C1C2C3CCC(O3)C2C(=O)N1c1cccc(O)c1 (stereo unspecified) | 12 | -2 | 2 | 2
O=C(NNC(=O)c1ccccc1-n1cccc1)c1ccc(Cl)nc1 | 3 | -1 | -9 | -1
O=S(=O)(c1ccc(F)cc1)N1CCN(c2nc(-c3cccnc3)nc3ccccc23)CC1 | 6 | 3 | 17* | 2
CCOC(=O)[C@H]1[C@H]2COc3ccc(Cl)cc3[C@@H]2N2C(=O)CN(CC3CCCO3)C(=O)[C@@]12C (stereo partly specified) | 7 | 4 | 0 | 1
SMILES | proCasp7 act | proCasp3 act | PP1 counter | PP5 primary
CC(C#N)N1CCN(S(=O)(=O)c2ccc3c(c2)CCC3)CC1 (stereo unspecified) | 0 | 4 | 1 | 1
CCN(CC(=O)Nc1c(F)cccc1F)C(=O)c1csc2c1CCCC2 | 4 | -7 | -4 | 1
CC1Sc2ccc(C(=O)NCc3cccc(C(F)(F)F)c3)cc2NC1=O (stereo unspecified) | 3 | -1 | 0 | 3
OC(CNCC1CCCO1)Cn1c2ccc(Cl)cc2c2cc(Cl)ccc21 (stereo unspecified) | 4 | 3 | 11 | 4
O=C(NC1CCCCC1)N1CCN(c2ccccc2Cl)CC1 | 6 | 4 | -3 | 0
O=C1CC(c2ccco2)Cc2nc(N3CCc4ccccc4C3)ncc21 (stereo unspecified) | -4 | 1 | 17* | -7
Cc1cc(/C=N/NC(N)=S)c(C)n1-c1ccc(Cl)cc1 | -17 | -3 | 0 | 0
O=C(N/N=C/c1ccc([N+](=O)[O-])o1)c1cc(-c2cccc(Br)c2)nc2ccccc12 | -19 | -15 | 16* | 5
Cc1cc(C)n(CC(=O)NNC(=O)c2ccc(NC(=O)CC#N)cc2)n1 | 1 | 2 | -7 | -2
CC1(C)CC(=O)c2c(nc(SCC(=O)Nc3nsc(-c4ccccc4)n3)c(C#N)c2-c2ccccc2)C1 | 3 | -2 | 16* | 5
O=C(Nc1nc(-c2ccccn2)cs1)c1ccco1 | -2 | 0 | 16* | 0
CC1=C(CC(=O)O)c2cc(F)ccc2/C1=C/c1ccc(S(C)=O)cc1 (stereo unspecified) | 2 | 3 | 1 | -4
CCc1ccccc1NC(=O)COC(=O)c1cccs1 | 12 | 11 | -1 | -1
N#CCC(=O)Nc1ccc(C(=O)NCCC(c2ccccc2)c2ccccc2)cc1 | 8 | 0 | 16* | 3
COc1ccc(CCNc2ccc(C(CC(N)=O)NC(=O)c3cc(OC)ccc3OC)cc2[N+](=O)[O-])cc1 (stereo unspecified) | -2 | 0 | 1 | 2
C/C(=N\NC(=O)c1nnn(-c2nonc2N)c1-c1ccc(Cl)c(Cl)c1)c1ccncc1 | 0 | 1 | 1 | 2
CC1(C)C(/C=C/C=C/C=C/C=C2\N(CCCCS(=O)(=O)O)c3ccc4ccccc4c3C2(C)C)=[N+](CCCCS(=O)(=O)[O-])c2ccc3ccccc3c21 | -27 | -3 | 59* | 3
Cc1cccc(NC(=O)c2cccc(S(=O)(=O)N(C)c3ccccc3)c2)n1 | 6 | -4 | -1 | 0
COC(=O)CN(Cc1ccccc1)S(=O)(=O)c1ccc(OC)c(OC)c1 | 9 | 9 | 4 | 3
O=C(COc1ccc(C(=O)O)cc1)Nc1cccc(C(F)(F)F)c1 | 11 | -11 | 1 | 1
Cc1ccc(-n2c(-c3ccc(Br)cc3)c[n+]3c2CCc2ccc4cccnc4c2-3)cc1 | -14 | -9 | 25* | 2
COc1ccc(OCC(=O)N/N=C/C(C)=C/c2ccco2)c(Br)c1 | 3 | -8 | 17* | -5
COc1cccc(C2/C(=C(/O)c3ccc(C)cc3)C(=O)C(=O)N2Cc2ccco2)c1 (stereo unspecified) | -6 | -4 | 16* | -1
